# High-throughput results deposited in PubChem BioAssay by several laboratories.
# AI-2 QS mod: modulates the Vibrio harveyi AI-2 quorum sensing system; AID 2094; activity change, % at 7.5 µM; Vibrio harveyi JMH597 AI-2 luminescence/OD600 ratio, 9 h; active compounds read low; strain lacks LuxN and CqsS sensors; 0 = neutral-control median; 300,000 tested, 0.4% active; in the data active = activity change below about -75%, passing the limit was not always enough;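 also: luminescence divided by OD600 gain over 9 h not by final OD600 alone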
# PHOSPHO1 block: blocks human PHOSPHO1 phosphatase activity | Q8TCT1 | recombinant PHOSPHO1, absorbance phosphatase assay | inhibition, % at 13.3 µM | 290,000 tested, 1.1% active | AID 1565; in the data active = inhibition above about 60%
# Target sequence (Q8TCT1 whole entry, looked up): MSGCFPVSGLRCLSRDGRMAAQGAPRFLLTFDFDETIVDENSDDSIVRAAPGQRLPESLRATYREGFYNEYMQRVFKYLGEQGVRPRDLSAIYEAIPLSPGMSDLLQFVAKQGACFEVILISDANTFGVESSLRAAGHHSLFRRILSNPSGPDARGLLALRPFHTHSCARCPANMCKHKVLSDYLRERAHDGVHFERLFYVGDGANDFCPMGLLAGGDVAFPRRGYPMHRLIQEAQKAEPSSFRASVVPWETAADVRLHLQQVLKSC
# HSF1 inh: HSF1 inhibition. NIH3T3-HGL HSE-luciferase, MG132-induced, luminescence 8 h; active compounds read low. activity change, negative = inhibition, % at 7.5 µM (by protocol). 300,000 tested, 0.77% active. AID 2098;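 active = more than half of replicate wells show activity change below -50%, luminescence cut by over half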;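 also: luciferase reports HSF-1 transcriptional activity via heat shock element; 0% = median of DMSO wells and -100% = zero luminescence signal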
# HSF1 activator: increases HSF-1 driven luciferase reporter signal; 300,000 tested, 1.7% active; activation, % at 9 µM; NIH3T3-HGL HSF-1 luciferase reporter, MG132, 8 h; 100% = twice DMSO control signal;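 active = mean replicate activation of at least 50% with a set share of replicates each reaching 50%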;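 also: 0% = median of the neutral control wells and 100% = twice that signal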
# HCV core dimer: HCV core protein dimerization inhibition; 300,000 tested, 0.33% active; inhibition, % at 5 µM; TR-FRET GST/Flag-core106 dimerization, 1536-well;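 active = inhibition above the mean of all tested compounds plus 3 SD, set per screening campaign, cut at about 45% in these data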
#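 assay system = GST-tagged and Flag-tagged HCV core protein residues 1-106 | controls = unlabelled core106 and no-GST-core106 wells | incubation = compound-protein-antibody incubation 4 h at 22.5 °C | probe or stimulus = Eu donor and XL665 acceptor anti-tag antibodies | read-out = % inhibition based on acceptor/donor emission ratio | signal = TR-FRET 671 and 617 nm emission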
# ALR H2O2 inh: inhibitors of human sulfhydryl oxidase ALR; purified ALR, DTT oxidation, H2O2 HRP-luminol luminescence; 290,000 tested, 3.8% active; inhibition, % (test concentration not listed); AID 485317; P55789;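 active = mean replicate inhibition above about 79%, with every replicate also reaching it, limit read from the data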
# Target sequence (P55789 whole entry, looked up): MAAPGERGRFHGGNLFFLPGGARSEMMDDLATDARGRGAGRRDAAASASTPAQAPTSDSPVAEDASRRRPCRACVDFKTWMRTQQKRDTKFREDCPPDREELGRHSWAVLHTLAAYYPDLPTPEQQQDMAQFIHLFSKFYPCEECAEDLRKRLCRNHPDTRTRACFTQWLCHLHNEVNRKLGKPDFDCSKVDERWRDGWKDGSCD
# * hit, by the source's call; ? = inconclusive; . = no result shown. Hits are enriched below; roughly 6.8% of the tested compounds scored in any of these assays.
SMILES,AI-2 QS mod,PHOSPHO1 block,HSF1 inh,HSF1 activator,HCV core dimer,ALR H2O2 inh
COc1ccc(CCCc2nnc(SCC(=O)Nc3ccc(C)c(C)c3)o2)cc1,24,85*,2,3,3,-3
O=Cc1c(N2CCC3(CC2)OCCO3)nc2ccccn2c1=O,26,28,-3,-6,0,-2
COCCN(C(=O)COC(=O)CCC1CCCC1)c1c(N)n(Cc2ccccc2)c(=O)[nH]c1=O,1,.,-1,-18,0,14
CCOC(=O)CCNC(=O)N1CCCC(C(=O)c2cc(C)c(OC)c(C)c2)C1 (stereo not given),10,-18,-1,-2,7,-5
O=C(COC(=O)c1ccncc1)Nc1cccc(Cl)c1,-2,-1,.,.,46*,7
O=C(CSCC(=O)N1CCOCC1)Nc1nc(-c2ccc3c(c2)OCO3)cs1,29,-4,8,-6,-2,97*
CC(C)C(=O)Nc1cc2c3c(c1)CCC(=O)N3CCC2,12,40,2,6,-3,-28
CC(=NNC(=S)SCc1ccccc1)c1ccccn1,.,.,95*,95*,.,.
COc1ccc(-n2nc3c(N4CCC(C(=O)N5CCC(C)CC5)CC4)nnc(C)c3c2C)cc1,15,37,17,55*,10,-3
CCc1cc(-c2n[nH]c(=S)n2-c2ccccc2C)cs1,-6,86*,-1,11,-4,34
Cn1c(N)c(-c2nc3cccnc3n2C)sc1=S,25,4,1,21,-9,92*
Cc1cc(C)c(NC(=O)c2cccs2)c(C)c1NC(=O)c1cccs1,-3,8,3,0,0,-20
Cc1ccc(CNC(=O)CCC(=O)Nc2nnc(C)s2)cc1,20,49,10,29,-2,0
C=CCOc1ccc(/C=N/O)cc1Cl,28,-11,-4,5,-8,-13
COc1ccc(-c2nc(CSCC(=O)NCCC3=CCCCC3)c(C)o2)cc1OC,25,-9,11,23,5,100*
CCC1C(=NO)C(CC)C(c2ccccc2)NC1c1ccccc1 (stereo not given),3,24,12,59*,-1,3
CC(Oc1ccccc1)C(=O)Nc1nnc(C2CCCCC2)s1 (stereo not given),2,33,33,?,15,-4
COCCCN1CC(=O)N2C(c3cccc(OC)c3)c3[nH]c4ccccc4c3C[C@H]2C1=O (stereo not given in full),8,7,-32,-52,-12,100*
C#CCN1N=C(c2ccc(C)cc2)CSC1=O,15,.,0,10,1,3
Cc1ccc(C(=O)NNC(=S)NC(=O)COc2ccccc2)cc1,-41,97*,-3,4,3,4
NC(=O)COC(=O)c1c2c(nc3ccccc13)CCC2,39,28,-6,-6,13,-10
CCN(CC)S(=O)(=O)c1ccc(C(=O)OCC(=O)N2CCOCC2)cc1,21,28,-4,3,5,-5
COCCCNC(=S)N/N=C/c1ccc(OC)cc1,20,-14,11,27,-3,13
O=C(O)/C=C/C(=O)c1ccc2c(c1)CCc1ccccc1-2,-89*,.,146,175*,14,59
CCN(Cc1ccccc1)C(=O)CN1C(=O)NC(CC)(c2ccc(F)cc2)C1=O (stereo not given),25,23,-1,3,-3,-4
SMILES,AI-2 QS mod,PHOSPHO1 block,HSF1 inh,HSF1 activator,HCV core dimer,ALR H2O2 inh
CC1CCN(c2ccc(-c3cccc(NC(=O)C(F)(F)F)c3)nn2)CC1,16,38,-82*,-84,-3,1
Cc1[nH]n(C(C)(C)C)c(=O)c1Sc1ccc(Cl)cc1,23,74*,-7,-3,-1,2
CC(C)(C)c1ccc(OCCNC(=S)NC(=O)c2cccnc2)cc1,9,-6,-1,0,3,-1
Cc1cccc(NC(=O)C2CCN(S(=O)(=O)c3cccc4nonc34)CC2)c1,.,40,7,18,-4,-4
Cc1cccc(NC(=S)NCCC(C)C)c1,2,-8,-5,-8,-5,92*
[N-]=[N+]=NCCN1CCN(CCc2ccccc2)CCC1=O,-1,-13,-4,15,1,.
O=C(O)c1cccc(CSc2nnc(-c3cccnc3)o2)c1,19,24,-2,-1,.,.
COc1ccc2oc(=Nc3cc(F)ccc3F)c(C(N)=O)cc2c1,3,11,34,70*,2,-2
O=C(c1ccc(COc2ccc3c(c2)CCC3)o1)N1CCN(c2ccccc2)CC1,13,.,70,62*,7,.
O=C(COc1ccccc1[N+](=O)[O-])N/N=C/c1ccc(O)cc1,27,7,0,13,-6,.
CCSc1ccc(C(=O)NCC(=O)O)cc1,17,43,-6,-5,-9,-19
NC(=O)c1ccc(-n2c(CCC(=O)O)ccc2-c2cccs2)cc1,20,13,6,7,2,84*
COc1cc(/C=C/C(=O)OCC(=O)NCc2ccccc2OC)ccc1O,26,.,3,-1,0,84*
O=C(Oc1cc(=O)oc2c1c(=O)n1c3c(cccc23)CC1)c1ccc(F)cc1,38,37,-67*,-75,8,-28
CCOc1ccc(N(CC(=O)NN=C2CCN(C)CC2)S(=O)(=O)c2ccc(Br)cc2)cc1,37,47,10,16,.,4
CN1CCc2c(n(CC(O)CNCc3ccccc3)c3ccccc23)C1=O (stereo not given),-1,2,2,17,9,-17
O=C(CSc1ncn[nH]1)NCc1ccc(Cl)cc1,17,35,-10,-9,-10,-4
O=C(NCCc1nc2ccc(Cl)cc2[nH]1)C1CCC(=O)N(Cc2cccc(F)c2)C1 (stereo not given),15,33,-2,-8,1,-2
COc1ccc2oc(C(=O)NCCc3ccccc3)c(C)c2c1,15,.,-35,-44,20,-9
Cc1nc2ccc(Oc3ccccc3)cc2s1,27,.,5,7,4,-6
Cc1cc(C)cc(N2Cc3ccccc3C2)c1,31,-2,-10,-28,62*,-8
O=C(CN1C(=O)C2C3C=CC(C3)C2C1=O)OCC(=O)c1ccc(Br)cc1 (stereo not given),-3,33,-60*,-66,1,-4
Cc1cccc(Cc2nnc(CCC(=O)N3CCCCC3c3nccs3)o2)c1 (stereo not given),-2,-6,15,29,3,2
COc1cc(C(=O)NNc2nc3cc4c(cc3s2)OCO4)cc(OC)c1OC,25,-1,26,62*,-9,99*
